Bioassay records as filed in PubChem BioAssay.
Compounds with a hit are over-represented: about 4.7% of the library has one in this group of screens.
aSyn 5UTR inh: MLPCN primary screen, SNCA 5' untranslated region; alpha-synuclein 5'UTR reporter, inhibitor activity; actives 0.82% (n = 300,000); inhibition, % (tested at 7.5 µM); AID 1813, 2009; in the data active = inhibition above about 60%; inconclusive = no clear call, values can overlap the other calls;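 note: H4 neuroglioblastoma cells stably carrying SNCA 5'UTR luciferase fusion; 0% = DMSO wells and 100% = positive control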
VIM-2 inhibitor: VIM-2 metallo-beta-lactamase inhibitors, primary screen, biochemical, epi-absorbance readout, Pseudomonas aeruginosa enzyme | purified VIM-2, nitrocefin hydrolysis, epi-absorbance fluorescence | inhibition, % at 5.6 µM | actives 0.89% (n = 290,000) | AID 1527, 2009;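 active = inhibition above the mean of all tested compounds plus 3 SD, cutoff set per screening run, cut at about 7.5% in these data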;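 note: red hydrolysis product quenches plate fluorescence so inhibitors raise well fluorescence; 0% = enzyme with DMSO and 100% = DMSO without enzyme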
697 NFkB inh: inhibitors of PMA/ionomycin-induced NF-kB reporter, 697 cells, primary screen, B-cell NF-kB inhibitor project, cell-based, luminescence, uHTS; actives 0.33% (n = 330,000); inhibition, % at 4 µM; 697 B-cell NF-kB luciferase reporter, 16 h; in the data active = inhibition above about 35%
IMP-1 inh: IMP-1 metallo-beta-lactamase inhibitors, primary screen, biochemical, epi-absorbance readout, Pseudomonas aeruginosa enzyme | metallo-beta-lactamase IMP-1 (Pseudomonas aeruginosa) | AID 1556, 2009 | inhibition, % at 5.6 µM | actives 0.45% (n = 290,000) | purified IMP-1, nitrocefin hydrolysis, epi-absorbance fluorescence;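 active = inhibition above the mean plus 3 SD of all compounds in the same screening run, cut at about 4.5% in these data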;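 note: 0% = IMP-1 with DMSO and 100% = DMSO wells lacking enzyme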
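Assay system: purified recombinant IMP-1 beta-lactamase. Input: IMP-1 0.2 nM before substrate addition. Buffer or medium: Zinc- and detergent-supplemented HEPES buffer, pH 7.1. Schedule: 25 °C, 15 min preincubation, 25 min reaction. Signal: Epi-absorbance fluorescence, 480 nm excitation, 530 nm emission. Evaluation: percent inhibition from optical density relative to buffer-blank wells.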
Mdm2 MdmX PPI: inhibitors of human Mdm2-MdmX association, primary screen, cell-based, luminescence, split luciferase, SaOS-2, uHTS. Protein Mdm4 (Homo sapiens) + E3 ubiquitin-protein ligase Mdm2 (Homo sapiens), …. SaOS-2 split-luciferase Mdm2/MdmX complementation. inhibition, % at 8 µM. actives 3% (n = 330,000);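 active = inhibition of at least 50% at 8 µM in the primary screen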
Target sequence (O15151 whole entry, looked up): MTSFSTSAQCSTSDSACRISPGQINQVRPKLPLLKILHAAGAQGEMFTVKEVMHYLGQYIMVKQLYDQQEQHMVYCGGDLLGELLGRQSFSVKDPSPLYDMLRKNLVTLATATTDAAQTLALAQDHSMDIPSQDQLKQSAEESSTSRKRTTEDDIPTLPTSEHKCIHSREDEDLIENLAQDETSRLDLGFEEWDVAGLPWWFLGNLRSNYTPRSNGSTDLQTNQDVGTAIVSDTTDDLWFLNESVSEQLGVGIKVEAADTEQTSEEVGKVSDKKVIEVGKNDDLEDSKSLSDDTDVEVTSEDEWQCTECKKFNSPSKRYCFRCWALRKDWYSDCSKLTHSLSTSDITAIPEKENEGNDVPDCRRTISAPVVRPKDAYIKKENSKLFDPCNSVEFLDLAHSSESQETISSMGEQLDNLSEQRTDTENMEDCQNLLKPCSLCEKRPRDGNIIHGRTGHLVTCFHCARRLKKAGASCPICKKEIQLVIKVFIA
Target sequence (Q00987 whole entry, looked up): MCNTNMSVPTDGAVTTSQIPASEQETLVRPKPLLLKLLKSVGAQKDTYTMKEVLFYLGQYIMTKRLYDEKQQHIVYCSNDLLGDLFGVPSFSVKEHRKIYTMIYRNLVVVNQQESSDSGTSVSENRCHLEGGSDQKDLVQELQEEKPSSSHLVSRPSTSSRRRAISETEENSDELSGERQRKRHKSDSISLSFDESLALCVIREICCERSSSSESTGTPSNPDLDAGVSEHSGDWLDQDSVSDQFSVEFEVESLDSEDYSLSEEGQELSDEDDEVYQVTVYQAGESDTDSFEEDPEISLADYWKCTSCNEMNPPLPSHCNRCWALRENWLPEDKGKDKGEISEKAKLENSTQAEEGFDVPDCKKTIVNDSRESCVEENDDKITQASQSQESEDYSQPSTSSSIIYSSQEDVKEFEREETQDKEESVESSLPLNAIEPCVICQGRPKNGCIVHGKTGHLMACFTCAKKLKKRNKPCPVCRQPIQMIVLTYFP
Jurkat NFkB inh: inhibitors of induced NF-kB luciferase reporter, primary screen, TCR NF-kB activation inhibitor project, cell-based, luminescence, uHTS; Jurkat, PMA/ionomycin-induced NF-kB luciferase reporter; inhibition, % at 4 µM; actives 0.53% (n = 330,000); AID 435003, 2010; in the data active = inhibition above about 50%
Mdm2-MdmX conf: Mdm2-MdmX complex disruptors, retested hits, confirmation, luminescence, single concentration. actives 55% (n = 10,000). shares compounds with Mdm2 MdmX PPI. Mdm2-MdmX binding, luminescent assay. inhibition, % at 8 µM. AID 489028, 2010; in the data active = inhibition above about 40%
FLuc counter: full-length luciferase signal inhibition, confirmation, counter-screen for Mdm2/MdmX interaction inhibitor project, cell-based, single concentration, SaOS-2 | shares compounds with Mdm2 MdmX PPI | SaOS-2 full-length luciferase counterscreen, luminescence | inhibition, % at 8 µM | actives 77% (n = 6,200) | AID 504607, 2011;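 active = mean inhibition at 8 µM reaching about 37%, which flags the compound as non-specific, limit read from the data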;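 note: p53-null SaOS-2 cells with luciferase driven by a doxycycline-inducible promoter; compound on cells about two nights before reading with doxycycline added after day one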
* marks the source's active call; other numbers are inactive results; ? = inconclusive; nt = not tested or not shown.

SMILES	aSyn 5UTR inh	VIM-2 inhibitor	697 NFkB inh	IMP-1 inh	Mdm2 MdmX PPI	Jurkat NFkB inh	Mdm2-MdmX conf	others
Cn1cccc1/C=C1\SC(=Nc2cccc(O)c2)NC1=O	-240.8	-1.8	-42.4	-2.5	5.7	-37.6	nt
COc1ccc(/C=N/Nc2nc(N3CCCCC3)nc(N3CCCCC3)n2)cc1[N+](=O)[O-]	0.0	-0.9	-8.3	-2.5	4.9	-5.6	nt
COC(=O)[C@@]1(Cc2ccccc2)[C@H]2C(=O)N(Cc3ccccc3)C(=O)[C@H]2[C@H]2CN=C(SCc3ccc(C)cc3)N21	nt	nt	10.3	nt	57.8*	nt	65.5*	FLuc counter=46.4*
Cc1cccc(N/C(N)=N/c2nc(CSc3ccc(Cl)cc3)cc(=O)[nH]2)c1	-43.4	-4.5	6.0	-4.9	68.0*	7.7	6.8
CCC(C)[C@H](NC(=O)N1CC(=O)Nc2ccccc21)C(=O)Nc1ccccc1C (some centres not stated)	-94.9	-0.6	-23.9	-2.3	67.0*	36.7	64.1*	FLuc counter=39.1*
CCn1c(COC(=O)CNC(=O)c2ccccc2F)nc2cc(S(=O)(=O)N(C)C)ccc21	-7.6	nt	-1.3	nt	8.0	4.0	nt
Cc1c(C(=O)C(=O)N2c3ccccc3CC2C)c2ccccc2n1C (configuration not stated)	-8.0	-2.2	10.9	-4.4	35.3	14.7	nt
COc1ccc(/C=C/c2nc(N)nc(-c3ccccc3O)n2)cc1	-116.2	-3.8	-8.2	-1.7	-5.5	-20.7	nt
O=C(NC1CC1)C1=C[C@@H](C2CCCCC2)C[C@@H](OCCCCO)O1	-19.1	-1.3	15.1	-3.4	-22.3	12.8	nt
CCN(CC)c1ccc(S(=O)(=O)N2CCOCC2)cc1NC(=O)COC(=O)/C=C/c1ccc(C)o1	-1.8	nt	12.0	nt	43.2	-2.7	nt
Nc1cc(N)nc(SCCN2CCCCC2)n1	13.4	-0.4	-10.6	-0.5	-4.0	-7.3	nt
CC(C)C(=O)NC(c1ccc(Cl)cc1Cl)c1ccc2cccnc2c1O (configuration not stated)	92.3*	0.9	-26.1	-7.0	83.8*	46.6	90.5*	FLuc counter=22.5
O=C(/C=C/c1cccc([N+](=O)[O-])c1)c1cccs1	-77.4	-5.4	25.3	-3.6	73.6*	1.0	57.4*	FLuc counter=73.8*
Cc1ccc(NC(=O)CNC(=O)c2cccc(C)c2)nc1	-0.5	nt	-0.2	nt	75.7*	-9.7	47.9*	FLuc counter=61.5*
COc1ccc(-c2ncncc2-c2csc(C)n2)c(O)c1OC	-4.2	-0.2	-5.2	-4.1	4.2	-0.3	nt
O=C1c2cccc3cc(Br)cc(c23)C(=O)N1Nc1ccc(Br)cc1	25.9	-2.1	-20.3	-1.0	72.8*	1.1	62.6*	FLuc counter=74.4*
COc1ccc2cc3cc(C(=O)NCCN4CCN(c5ccccc5F)CC4)oc3nc2c1	15.5	-2.5	-16.0	-0.5	56.5*	20.0	14.1
CC(=O)OC[C@]12CC[C@H]3[C@@](C)(CC[C@H]4C(C)(C)CCC[C@]34C)[C@@H]1C[C@H](C1=CC(=O)O[C@H]1OC(C)=O)O2	nt	nt	-19.4	nt	90.7*	-9.5	23.1
O=C(Nc1ccc(Cc2ccc(NC(=O)C3CC3)cc2)cc1)C1CC1	5.3	-4.6	-4.5	-2.7	56.9*	-17.4	14.7
COc1ccc2c(-c3ccc(S(N)(=O)=O)cc3)c(-c3ccc(S(C)(=O)=O)cc3)sc2c1	nt	nt	9.3	nt	66.8*	-1.8	14.0
O=C(NCc1ccc2c(c1)OCO2)c1cc(-c2ccc(Cl)cc2Cl)on1	3.0	-3.0	5.4	-1.3	24.5	-2.4	nt
CC[C@H](C)[C@@H](NC(=O)O[C@@H]1C(=O)c2cc(OC)ccc2O[C@H]1c1ccc(OC)c(Br)c1)C(=O)OC	nt	-3.6	-19.5	-4.2	24.8	-6.4	nt
CCOc1ccc(NC(=O)C2CCCN(S(=O)(=O)c3cccc4nsnc34)C2)cc1 (configuration not stated)	-26.4	-0.1	11.6	-0.2	-2.5	-3.3	nt
COC(=O)c1ccc(/C=C2/SC(=S)N(CCCC(=O)Nc3ccc(O)cc3)C2=O)cc1	22.4	-1.0	11.7	-0.6	99.6*	12.4	55.1*	FLuc counter=5.2
CCOc1ccc2nc(Cl)c(C3CC(c4ccccc4)=NN3C(=O)c3ccco3)cc2c1 (configuration not stated)	16.5	0.4	14.3	-3.8	56.5*	-5.8	7.8
SMILES	aSyn 5UTR inh	VIM-2 inhibitor	697 NFkB inh	IMP-1 inh	Mdm2 MdmX PPI	Jurkat NFkB inh	Mdm2-MdmX conf	others
CC(C)c1ccc(NC(=O)CN2C(=O)NC3(CCCCCCC3)C2=O)cc1	nt	nt	-18.4	nt	-1.8	18.7	nt
CC(=O)Nc1cc2c(cc1C(C)=O)OCCO2	24.2	-1.1	1.5	-3.7	-10.2	5.2	nt
Cc1cc(N/N=C/c2ccc(O)cc2)c2cccc(C)c2n1	-41.9	11.8*	-56.2	-1.0	65.5*	-6.2	4.3
CCN(CC)S(=O)(=O)c1ccc(N2CCOCC2)c(NC(=O)c2cc([N+](=O)[O-])ccc2Cl)c1	-164.0	-1.9	-7.5	-1.2	41.7	14.5	nt
CC(c1ccccc1)N1C(=O)/C(=C/c2ccncc2)SC1=S (configuration not stated)	-13.6	-2.3	-37.8	0.1	67.2*	13.9	16.9
COc1cc2sc(NC(=O)c3ccco3)nc2cc1Cl	-189.0	-1.9	-115.5	-3.5	63.6*	-64.9	-56.1
CCc1cc2c(=O)c(-c3cnn(-c4ccccc4)c3)c(C)oc2cc1OCC(=O)Nc1cccc(C)c1	-0.3	1.8	-20.8	0.0	1.5	3.7	nt
c1ccc(NC2=NCCN2CC2CCCC2)cc1	7.3	-5.0	10.5	-4.7	-27.5	4.3	nt
CCOc1cc(/C=N/N=C(\N)c2nonc2N)cc(Br)c1OCc1cccc2ccccc12	24.9	-3.8	10.6	-5.1	69.1*	16.2	59.4*	FLuc counter=33.4
O=C(O)c1ccc(OCCN2CCCC2=O)cc1	-17.2	-0.2	-6.0	-0.5	-8.7	-14.2	nt
